Results reported in ChEMBL document CHEMBL4041548, “Ester Prodrugs of IHVR-19029 with Enhanced Oral Exposure and Prevention of Gastrointestinal Glucosidase Interaction” (ACS Med Chem Lett, 2017).
Active and inactive are the calls of the source. The rule behind the calls is not given here.

Tests used:
Mus musculus [1] = experiment: Prodrug activation in BALB/c mouse assessed as 3-(tert-butyl)-1-cyclohexyl-1-(6-((2R,3R,4R,5S)-3,4,5-trihydroxy-2-(hydroxymethyl)piperidin-1-yl)hexyl)urea AUC(0 to infinity) at 100 mg/kg, po administered as single dose by LC-MS/MS analysis; format: organism-based; set-up: dose 100 mg/kg, route oral, time infinity; settings: in vivo
Mus musculus [2] = experiment: Prodrug activation in BALB/c mouse assessed as 3-(tert-butyl)-1-cyclohexyl-1-(6-((2R,3R,4R,5S)-3,4,5-trihydroxy-2-(hydroxymethyl)piperidin-1-yl)hexyl)urea Cmax at 100 mg/kg, po administered as single dose by LC-MS/MS analysis; format: organism-based; set-up: dose 100 mg/kg, route oral; settings: in vivo
In short: (§1)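 Male BALB/c mice dosed with the prodrugs or the parent orally (25 or 100 mg/kg) or intravenously (5 mg/kg). The parent compound was quantified in plasma and PK parameters were derived from it. The first sampling point was 5 min post-dose, and prodrugs were tracked up to 4 h.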

Mus musculus [3] = experiment: Prodrug activation in BALB/c mouse assessed as 3-(tert-butyl)-1-cyclohexyl-1-(6-((2R,3R,4R,5S)-3,4,5-trihydroxy-2-(hydroxymethyl)piperidin-1-yl)hexyl)urea AUC(0 to infinity) at 25 mg/kg, po administered as single dose by LC-MS/MS analysis; format: organism-based; set-up: dose 25 mg/kg, time infinity, route oral; settings: in vivo
[4] = Metabolic stability in pooled mouse liver microsomes assessed as parent compound remaining at 200 uM measured after 60 mins by LC-MS/MS analysis; format: ADME, microsome; settings: liver microsomes, read-out: Stability
In short: (§2)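 Prodrugs or parent incubated in pooled human or mouse liver microsomes for up to 60 min, with or without cofactor. Percent remaining and percent conversion to the parent were measured.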

Mus musculus [5] = experiment: Prodrug activation in BALB/c mouse assessed as 3-(tert-butyl)-1-cyclohexyl-1-(6-((2R,3R,4R,5S)-3,4,5-trihydroxy-2-(hydroxymethyl)piperidin-1-yl)hexyl)urea Tmax at 5 mg/kg, iv as bolus administration by LC-MS/MS analysis; format: organism-based; settings: in vivo; in short: as §1
[6] = Inhibition of pig liver endoplasmic reticulum alpha glucosidase-2 using 4-methylumbelliferyl-alpha-D-glucoside as substrate measured after 60 mins by fluorescence analysis; set-up: species or system Sus scrofa
[7] = Prodrug activation in simulated intestinal fluid assessed as 3-(tert-butyl)-1-cyclohexyl-1-(6-((2R,3R,4R,5S)-3,4,5-trihydroxy-2-(hydroxymethyl)piperidin-1-yl)hexyl)urea formation at 5 uM measured after 4 hrs by LC-MS/MS analysis
In short: (§3)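 Chemical stability assessed by incubation in simulated gastric fluid and simulated intestinal fluid; percent of compound remaining was measured.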

[8] = Metabolic stability in mouse plasma assessed as parent compound remaining at 5 uM measured after 2 hrs by LC-MS/MS analysis; format: ADME, cell-free; settings: read-out: Stability
In short: (§4)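 Compounds incubated in human or mouse plasma for 2 h. Percent remaining and percent conversion to the parent were determined.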

[9] = Half life in pooled mouse liver microsomes at 200 uM by LC-MS/MS analysis; format: ADME, microsome; settings: liver microsomes; in short: as §2
Bos taurus = species on record: Bos taurus; experiment: Inhibition of endoplasmic reticulum alpha-glucosidase in MDBK cells infected with Bovine Viral Diarrhea virus assessed as reduction in BVDV envelope glycoprotein E2 level at 3 to 100 uM by immunoblot analysis; format: cell-based
In short: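 MDBK cells infected with BVDV, then treated with various concentrations of the compounds. Cell lysates were run on SDS-PAGE and immunoblotted for the E2 envelope glycoprotein, looking for a mobility shift and lower intensity, with β-actin as internal control.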

[10] = Half life in pooled human liver microsomes at 200 uM by LC-MS/MS analysis; format: ADME, microsome; settings: liver microsomes; in short: as §2
Mus musculus [11] = experiment: Prodrug activation in BALB/c mouse assessed as 3-(tert-butyl)-1-cyclohexyl-1-(6-((2R,3R,4R,5S)-3,4,5-trihydroxy-2-(hydroxymethyl)piperidin-1-yl)hexyl)urea Tmax at 100 mg/kg, po administered as single dose by LC-MS/MS analysis; format: organism-based; settings: in vivo; in short: as §1
[12] = Metabolic stability in pooled mouse liver microsomes assessed as parent compound remaining at 200 uM measured after 60 mins in presence of NADPH and UDPGA by LC-MS/MS analysis; format: ADME, microsome; settings: read-out: Stability; in short: as §2
[13] = Prodrug activation in mouse intestinal S9 fraction assessed as 3-(tert-butyl)-1-cyclohexyl-1-(6-((2R,3R,4R,5S)-3,4,5-trihydroxy-2-(hydroxymethyl)piperidin-1-yl)hexyl)urea formation by measuring prodrug remaining at 200 uM measured after 1 hr in presence or absence of NADPH by LC-MS/MS analysis; set-up: species or system Intestine; settings: s9, 1 h
In short: (§5)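 Compounds incubated with intestinal S9 fraction for 1 h. Percent prodrug remaining and percent conversion to the parent were measured.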

[14] = Metabolic stability in pooled human liver microsomes assessed as parent compound remaining at 200 uM measured after 60 mins in presence of NADPH and UDPGA by LC-MS/MS analysis; format: ADME, microsome; settings: read-out: Stability; in short: as §2
Mus musculus [15] = experiment: Prodrug activation in BALB/c mouse assessed as 3-(tert-butyl)-1-cyclohexyl-1-(6-((2R,3R,4R,5S)-3,4,5-trihydroxy-2-(hydroxymethyl)piperidin-1-yl)hexyl)urea Cmax at 25 mg/kg, po administered as single dose by LC-MS/MS analysis; format: organism-based; set-up: dose 25 mg/kg, route oral; settings: in vivo; in short: as §1
[16] = Inhibition of pig liver endoplasmic reticulum alpha glucosidase-1 using 4-methylumbelliferyl-alpha-D-glucoside as substrate measured after 90 mins by fluorescence analysis; set-up: species or system Sus scrofa
[17] = Prodrug activation in human intestinal S9 fraction assessed as 3-(tert-butyl)-1-cyclohexyl-1-(6-((2R,3R,4R,5S)-3,4,5-trihydroxy-2-(hydroxymethyl)piperidin-1-yl)hexyl)urea formation by measuring prodrug remaining at 200 uM measured after 1 hr in presence or absence of NADPH by LC-MS/MS analysis; set-up: species or system Intestine; settings: s9, 1 h; in short: as §5
Mus musculus [18] = experiment: Prodrug activation in BALB/c mouse assessed as 3-(tert-butyl)-1-cyclohexyl-1-(6-((2R,3R,4R,5S)-3,4,5-trihydroxy-2-(hydroxymethyl)piperidin-1-yl)hexyl)urea half life at 5 mg/kg, iv as bolus administration by LC-MS/MS analysis; format: organism-based; settings: in vivo; in short: as §1
[19] = Metabolic stability in pooled human liver microsomes assessed as parent compound remaining at 200 uM measured after 60 mins by LC-MS/MS analysis; format: ADME, microsome; settings: liver microsomes, read-out: Stability; in short: as §2
[20] = Apparent permeability of the compound across basolateral side to apical side in human Caco2 cells assessed as drug recovery at 5 uM measured after 2 hrs by LC-MS/MS analysis; format: ADME, cell-based; settings: Caco-2, read-out: Drug recovery
[21] = Prodrug activation in simulated gastric fluid assessed as 3-(tert-butyl)-1-cyclohexyl-1-(6-((2R,3R,4R,5S)-3,4,5-trihydroxy-2-(hydroxymethyl)piperidin-1-yl)hexyl)urea formation at 5 uM measured after 4 hrs by LC-MS/MS analysis; in short: as §3
[22] = Metabolic stability in human plasma assessed as parent compound remaining at 5 uM measured after 2 hrs by LC-MS/MS analysis; format: ADME, cell-free; settings: read-out: Stability; in short: as §4
Mus musculus [23] = experiment: Prodrug activation in BALB/c mouse assessed as 3-(tert-butyl)-1-cyclohexyl-1-(6-((2R,3R,4R,5S)-3,4,5-trihydroxy-2-(hydroxymethyl)piperidin-1-yl)hexyl)urea Cmax at 5 mg/kg, iv as bolus administration by LC-MS/MS analysis; format: organism-based; set-up: dose 5 mg/kg, route intravenous; settings: in vivo; in short: as §1
[24] = Stability in simulated gastric fluid assessed as parent compound remaining at 5 uM measured after 4 hrs by LC-MS/MS analysis; in short: as §3
Mus musculus [25] = experiment: Prodrug activation in BALB/c mouse assessed as 3-(tert-butyl)-1-cyclohexyl-1-(6-((2R,3R,4R,5S)-3,4,5-trihydroxy-2-(hydroxymethyl)piperidin-1-yl)hexyl)urea AUC(0 to infinity) at 5 mg/kg, iv as bolus administration by LC-MS/MS analysis; format: organism-based; set-up: dose 5 mg/kg, route intravenous, time infinity; settings: in vivo

| SMILES | AUC (Mus musculus [1]) [ng·mL·h] | Cmax (Mus musculus [2]) [ng/mL] | AUC (Mus musculus [3]) [ng·mL·h] | remaining at 1 h, 200 µM [4] [%] | Tmax (Mus musculus [5]) [min] | IC50 [6] [µM] | Drug metabolism [7] [%] | remaining at 2 h, 5 µM [8] [%] | half-life at 200 µM [9] [min] | inhibition (Bos taurus) | half-life at 200 µM [10] [min] | Tmax (Mus musculus [11]) [min] | remaining at 1 h, 200 µM [12] [%] | Stability [13] [%] | remaining at 1 h, 200 µM [14] [%] | Cmax (Mus musculus [15]) [ng/mL] | IC50 [16] [µM] | Stability [17] [%] | t1/2 (Mus musculus [18]) [h] | remaining at 1 h, 200 µM [19] [%] | other results |
| --- | --- | --- | --- | --- | --- | --- | --- | --- | --- | --- | --- | --- | --- | --- | --- | --- | --- | --- | --- | --- | --- |
| CC(C)C(=O)OC[C@@H]1[C@@H](OC(=O)C(C)C)[C@H](OC(=O)C(C)C)[C@@H](OC(=O)C(C)C)CN1CCCCCCN(C(=O)NC(C)(C)C)C1CCCCC1 | 362 | 195 | 197 | 7 | 4.98 | > 100 | 0 | 0 | 14 | Active | 10 | 30 | 5 | < 50 | 2 | 104 | > 80 | < 50 | 1.25 | 2 | recovery at 2 h, 5 µM [20]: < 60%; Drug metabolism [21]: 0%; remaining at 2 h, 5 µM [22]: 100%; Cmax (Mus musculus [23]): 1213 ng/mL; Stability [24]: 108%; AUC (Mus musculus [25]): 569 ng·mL·h |
| CCCC(=O)OC[C@@H]1[C@@H](OC(=O)CCC)[C@H](OC(=O)CCC)[C@@H](OC(=O)CCC)CN1CCCCCCN(C(=O)NC(C)(C)C)C1CCCCC1 | 3884 | 998 | 529 | 12 | 4.98 | > 100 | 0 | 0 | 20 | Active | 14 | 30 | 10 | < 50 | 4 | 319 | > 80 | < 50 | 0.84 | 4 | recovery at 2 h, 5 µM [20]: < 60%; Drug metabolism [21]: 0%; remaining at 2 h, 5 µM [22]: 106%; Cmax (Mus musculus [23]): 15733 ng/mL; Stability [24]: 89%; AUC (Mus musculus [25]): 2288 ng·mL·h |
| CC(=O)OC[C@@H]1[C@@H](OC(C)=O)[C@H](OC(C)=O)[C@@H](OC(C)=O)CN1CCCCCCN(C(=O)NC(C)(C)C)C1CCCCC1 | 1912 | 1597 | 359 | 0 | 15 | > 100 | 0 | 0 | 2 | Active | 3 | 15 | 0 | < 50 | 0 | 375 | > 80 | < 50 | 1.11 | 0 | recovery at 2 h, 5 µM [20]: 42%; Drug metabolism [21]: 0%; remaining at 2 h, 5 µM [22]: 84%; Cmax (Mus musculus [23]): 463 ng/mL; Stability [24]: 94%; AUC (Mus musculus [25]): 368 ng·mL·h |
